For data set [1], the system named is B16-F1. Put plainly: Antimelanogenic activity in mouse B16-F1 cells assessed as reduction in alpha-MSH-stimulated melanin production preincubated for 72 hrs followed by alpha-MSH-stimulation and measured after 2 hrs. It is filed as functional, cell-based. The essentials: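 B16F1 cells seeded at 1 × 10⁵ cells/well, exposed to compound at indicated concentrations (up to 150 μM) together with 200 nM α-MSH for 72 h. Cells washed twice in PBS, dissolved in 1 N NaOH with 10% DMSO at 80 °C for 2 h, lysate absorbance read at 405 nm. IC₅₀ for melanin production; mean (SD) of three independent experiments.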

The nature of data set [2]: Antioxidant activity assessed as DPPH free radical scavenging activity after 10 mins. It is filed as functional. For orientation: The DPPH test is a chemical assay of radical scavenging.
For data set [3], the target named is T1, Tyrosinase (Agaricus bisporus, UniProt O42713).
T1 sequence (O42713 whole entry): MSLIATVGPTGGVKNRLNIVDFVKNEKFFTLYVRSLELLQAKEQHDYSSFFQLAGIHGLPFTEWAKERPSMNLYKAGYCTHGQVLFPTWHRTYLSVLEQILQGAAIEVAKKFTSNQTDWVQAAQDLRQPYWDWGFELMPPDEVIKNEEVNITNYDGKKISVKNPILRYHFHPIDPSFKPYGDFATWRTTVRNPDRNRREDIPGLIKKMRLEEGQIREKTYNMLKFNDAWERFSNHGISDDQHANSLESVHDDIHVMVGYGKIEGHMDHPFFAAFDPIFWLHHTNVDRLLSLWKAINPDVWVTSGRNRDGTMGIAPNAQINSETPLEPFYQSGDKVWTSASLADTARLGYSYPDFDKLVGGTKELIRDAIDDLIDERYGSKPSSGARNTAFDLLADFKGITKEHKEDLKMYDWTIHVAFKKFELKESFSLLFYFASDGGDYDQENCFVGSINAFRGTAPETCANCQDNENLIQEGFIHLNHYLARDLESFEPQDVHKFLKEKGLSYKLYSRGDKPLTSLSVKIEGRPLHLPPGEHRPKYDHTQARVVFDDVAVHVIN
Put plainly: Inhibition of mushroom tyrosinase.

For data set [4], the system named is B16-F1. Put plainly: Cytotoxicity against mouse B16-F1 cells at 100 to 200 uM after 72 hrs by MTT assay. As to conditions: b16-f1, 72 h. It is filed as cell-based. Summed up:
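B16F1 cells grown in DMEM with 10% FBS and 1% penicillin/streptomycin at 37 °C, 5% CO₂. Seeded 1 × 10⁴ cells/well, treated at 100, 150 and 200 μM for 72 h. Medium removed, MTT added for 1 h, formazan dissolved in DMSO, absorbance at 570 nm. Mean SD of three independent experiments vs untreated cells.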
For orientation: Tetrazolium assays rely on reduction of a dye to a coloured formazan, in cell work by metabolically active cells.

The target of data set [5] is T2, Tyrosinase (Mus musculus, UniProt P11344).
T2 sequence (P11344 whole entry): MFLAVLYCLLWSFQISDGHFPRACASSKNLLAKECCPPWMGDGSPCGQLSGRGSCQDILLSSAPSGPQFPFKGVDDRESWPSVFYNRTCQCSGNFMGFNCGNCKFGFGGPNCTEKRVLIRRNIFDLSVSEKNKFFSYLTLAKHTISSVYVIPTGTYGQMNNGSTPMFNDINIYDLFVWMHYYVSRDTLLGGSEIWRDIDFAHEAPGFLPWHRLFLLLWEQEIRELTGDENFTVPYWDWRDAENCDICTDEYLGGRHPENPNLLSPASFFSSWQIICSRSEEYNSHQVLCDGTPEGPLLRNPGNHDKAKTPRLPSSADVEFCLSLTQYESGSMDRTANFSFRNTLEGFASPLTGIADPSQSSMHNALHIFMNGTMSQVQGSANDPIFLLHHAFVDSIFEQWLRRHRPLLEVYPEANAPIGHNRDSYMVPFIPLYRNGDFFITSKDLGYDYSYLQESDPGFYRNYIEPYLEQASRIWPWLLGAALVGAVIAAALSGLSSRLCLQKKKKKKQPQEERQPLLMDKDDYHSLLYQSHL
Put plainly: Inhibition of tyrosinase in mouse B16-F1 cells. It is filed as cell-based. Summed up: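 Lysate of B16F1 cells in RIPA buffer, spun 13,000 rpm for 30 min at 4 °C, supernatant protein quantified by BCA. IC₅₀; mean (SD) of three independent experiments.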

Data set [6] can be described thus: Metal chelating activity of the compound assessed as Cu2+-compound complex formation at 50 uM after 10 mins by UV-Vis spectrophotometric analysis. Summed up:
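Copper chelation by UV–vis spectra (220–400 nm). 50 μL of 50 μM compound in ethanol mixed with 0.95 mL aqueous 10 μM CuSO₄, or water as control, incubated at 25 °C for 10 min before spectra recorded.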

A short description of data set [7]: Drug uptake in mouse B16-F1 cells. The data set is classed as ADME, cell-based.

Active and inactive are the calls of the source. The rule behind the calls is not given here.

Results on 14 molecules are retold here after ChEMBL document CHEMBL4382225, “Dimeric cinnamoylamide analogues for regulation of tyrosinase activity in melanoma cells: A role of diamide-link chain length” (Bioorg Med Chem, 2018).

Take `OC[C@H]1O[C@@H](Oc2ccc(O)cc2)[C@H](O)[C@@H](O)[C@@H]1O` [ARBUTIN]: the IC50 in the data set with B16-F1 [1] came to 148 µM. In addition, the EC50 in data set [2] is 1700 µM.
With `O=C(/C=C/c1cccc(O)c1)NCCCNC(=O)/C=C/c1cccc(O)c1`, the IC50 amounted to 55.2 µM against Tyrosinase [3], 40.2 µM at Tyrosinase [5] and 95.3 µM with B16-F1 [1]. Further, the Activity entry in the data set on B16-F1 [4] was “Non-Toxic”. Besides, the result in data set [6] was Active. Further, the EC50 in data set [2] was above 5000 µM.
Turning to `COc1ccc(/C=C/C(=O)NCCCCNC(=O)/C=C/c2ccc(OC)c(O)c2)cc1O`, the IC50 on Tyrosinase [3] was 80.2 µM; against Tyrosinase [5], above 150 µM; in the data set with B16-F1 [1], above 150 µM. The Activity entry with B16-F1 [4] was “Non-Toxic”. Further, the EC50 in data set [2] worked out at 4200 µM.
With `O=C(/C=C/c1ccc(O)cc1)NCCCCNC(=O)/C=C/c1ccc(O)cc1`, the IC50 is 6.5 µM at Tyrosinase [3], above 150 µM against Tyrosinase [5] and above 150 µM in the data set with B16-F1 [1]. Besides, the Activity result in the data set with B16-F1 [4] is listed as “Non-Toxic”. Further, in data set [2], the EC50 was above 5000 µM. Moreover, in data set [7], the Drug uptake entry is on record as “Active”.
As for `O=C1O[C@H]([C@@H](O)CO)C(O)=C1O` [ASCORBIC ACID], the 50% effective concentration (EC50) in data set [2] turned out to be 180 µM.
Take `COc1cc(/C=C/C(=O)NCCCCNC(=O)/C=C/c2ccc(O)c(OC)c2)ccc1O` [TERRESTRIBISAMIDE]: the IC50 is 108 µM against Tyrosinase [3], 88.4 µM against Tyrosinase [5] and above 150 µM with B16-F1 [1]. Also, the Activity result with B16-F1 [4] is given as “Non-Toxic”. Besides, the result in data set [6] was Active. For the same molecule, in data set [2], the EC50 was found to be 830 µM.
As to `COc1cc(/C=C/C(=O)NCCNC(=O)/C=C/c2ccc(O)c(OC)c2)ccc1O`, the IC50 at Tyrosinase [3], against Tyrosinase [5] and in the data set on B16-F1 [1] was above 150 µM throughout. The Activity entry in the data set with B16-F1 [4] is given as “Non-Toxic”. Moreover, the EC50 in data set [2] came to 90 µM.
In the case of `O=C(/C=C/c1ccc(O)cc1)NCCNC(=O)/C=C/c1ccc(O)cc1`, the IC50 against Tyrosinase [3] is 4.6 µM; at Tyrosinase [5], above 150 µM; with B16-F1 [1], above 150 µM. The Activity result in the data set with B16-F1 [4] was “Non-Toxic”. Also, in data set [2], the EC50 was above 5000 µM.
`COc1ccc(/C=C/C(=O)NCCCNC(=O)/C=C/c2ccc(OC)c(O)c2)cc1O`: the half-maximal inhibitory concentration (IC50) against Tyrosinase [3] came out at 55.3 µM; against Tyrosinase [5], 46.7 µM; in the data set with B16-F1 [1], 111 µM. In addition, the Activity result with B16-F1 [4] was “Non-Toxic”. Also, the result in data set [6] was Active. For the same molecule, in data set [2], the EC50 amounted to 2310 µM. The Drug uptake result in data set [7] was “Active”.
As to `COc1ccc(/C=C/C(=O)NCCNC(=O)/C=C/c2ccc(OC)c(O)c2)cc1O`, the values for the IC50 against Tyrosinase [3], against Tyrosinase [5] and with B16-F1 [1] were 84.2 µM, above 150 µM and above 150 µM, respectively. The Activity result in the data set with B16-F1 [4] is “Non-Toxic”. For the same molecule, the EC50 in data set [2] worked out at 2210 µM.
On to `COc1cc(/C=C/C(=O)NCCCNC(=O)/C=C/c2ccc(O)c(OC)c2)ccc1O`, for which the IC50 came out at 98.3 µM at Tyrosinase [3], 65.2 µM against Tyrosinase [5] and 123 µM in the data set with B16-F1 [1]. Further, the Activity result in the data set on B16-F1 [4] is on record as “Non-Toxic”. The result in data set [6] was Active. Also, the EC50 in data set [2] is 150 µM. The Drug uptake result in data set [7] is “Active”.
Turning to `O=C(/C=C/c1cccc(O)c1)NCCNC(=O)/C=C/c1cccc(O)c1`, the IC50 against Tyrosinase [3] was 95.3 µM; against Tyrosinase [5], above 150 µM; with B16-F1 [1] it was above 150 µM. Also, the Activity result in the data set on B16-F1 [4] is listed as “Non-Toxic”. Further, in data set [2], the EC50 was above 5000 µM.
Regarding `O=C(/C=C/c1ccc(O)cc1)NCCCNC(=O)/C=C/c1ccc(O)cc1`, the figures for the IC50 at Tyrosinase [3], against Tyrosinase [5] and in the data set on B16-F1 [1] were 3.4 µM, 4.6 µM and 45.6 µM, respectively. Moreover, the Activity entry in the data set with B16-F1 [4] was “Non-Toxic”. Besides, in data set [6], the outcome was Active. Further, the EC50 in data set [2] was above 5000 µM.
Turning to `O=C(/C=C/c1cccc(O)c1)NCCCCNC(=O)/C=C/c1cccc(O)c1`, the IC50 against Tyrosinase [3], against Tyrosinase [5] and in the data set on B16-F1 [1] was above 150 µM each time. The Activity result with B16-F1 [4] was “Non-Toxic”. Also, the EC50 in data set [2] is above 5000 µM. The Drug uptake entry in data set [7] is “Active”.

As usually defined, the IC50 is the concentration needed to halve the response being measured. As usually defined, the EC50 is the concentration needed to bring the measured effect to its halfway point.
